Reference: ChEMBL document CHEMBL3227926, “2-Mercaptoacetamidines as gastric antisecretory agents” (J Med Chem, 1979)
One block for each compound: values may come before it.

Key:
[1] = system: Canis familiaris; assay: Inhibition of gastrin tetrapeptide-induced gastric secretion in beagle dog at 8 mg/kg administered directly into stomach via gastric cannula measured after 2 hrs of stimulation; assay type: functional; details: Canis lupus familiaris
Procedure, shortened: (§1)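 Conscious female beagles (5-9 kg) with chronic gastric fistula. Dose in 50 mL 1% methylcellulose was put into the stomach via the cannula 1 h before gastrin tetrapeptide 64 µg/kg sc (from 640 µg/mL in 30% Me2SO); controls got vehicle. Juice was collected for 2 h. Volume was measured, titratable acid obtained by titration to pH 7 with 0.01 N NaOH, and total acid taken as volume × concentration.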

[2] = system: Canis familiaris; assay: Inhibition of gastrin tetrapeptide-induced gastric secretion in beagle dog at 16 mg/kg administered directly into stomach via gastric cannula measured after 2 hrs of stimulation; assay type: functional; details: Canis lupus familiaris; procedure, shortened: as §1
[3] = system: Canis familiaris; assay: Inhibition of gastrin tetrapeptide-induced gastric secretion in beagle dog assessed as volume at 8 mg/kg administered directly into stomach via gastric cannula measured after 2 hrs of stimulation; assay type: functional; details: Canis lupus familiaris; procedure, shortened: as §1
[4] = system: Canis familiaris; assay: Inhibition of gastrin tetrapeptide-induced gastric secretion in beagle dog assessed as titratable acid at 8 mg/kg administered directly into stomach via gastric cannula measured after 2 hrs of stimulation; assay type: functional; details: Canis lupus familiaris; procedure, shortened: as §1
[5] = system: Canis familiaris; assay: Inhibition of gastrin tetrapeptide-induced gastric secretion in beagle dog assessed as total acid output at 8 mg/kg administered directly into stomach via gastric cannula measured after 2 hrs of stimulation; assay type: functional; details: Canis lupus familiaris; procedure, shortened: as §1
[6] = system: Canis familiaris; assay: Inhibition of gastrin tetrapeptide-induced gastric secretion in beagle dog assessed as volume at 16 mg/kg administered directly into stomach via gastric cannula measured after 2 hrs of stimulation; assay type: functional; details: Canis lupus familiaris; procedure, shortened: as §1
[7] = system: Canis familiaris; assay: Inhibition of gastrin tetrapeptide-induced gastric secretion in beagle dog assessed as titratable acid at 16 mg/kg administered directly into stomach via gastric cannula measured after 2 hrs of stimulation; assay type: functional; details: Canis lupus familiaris; procedure, shortened: as §1
[8] = system: Canis familiaris; assay: Inhibition of gastrin tetrapeptide-induced gastric secretion in beagle dog assessed as total acid output at 16 mg/kg administered directly into stomach via gastric cannula measured after 2 hrs of stimulation; assay type: functional; details: Canis lupus familiaris; procedure, shortened: as §1
[9] = system: Canis familiaris; assay: Inhibition of histamine-induced gastric secretion in beagle dog assessed as volume at 32 mg/kg administered directly into stomach via gastric cannula measured after 2 hrs of stimulation; assay type: functional; details: Canis lupus familiaris
Procedure, shortened: (§2)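 Fistulated conscious female beagles (5-9 kg) got the dose intragastrically via cannula in 50 mL 1% methylcellulose, with vehicle controls. Histamine 64 µg base/kg sc (diphosphate in saline) was given 1 h later. Output over 2 h was assessed as volume, titratable acid (titration to pH 7, 0.01 N NaOH) and total acid output (volume × concentration).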

[10] = system: Canis familiaris; assay: Inhibition of histamine-induced gastric secretion in beagle dog assessed as titratable acid at 32 mg/kg administered directly into stomach via gastric cannula measured after 2 hrs of stimulation; assay type: functional; details: Canis lupus familiaris; procedure, shortened: as §2
[11] = system: Canis familiaris; assay: Inhibition of histamine-induced gastric secretion in beagle dog assessed as total acid output at 32 mg/kg administered directly into stomach via gastric cannula measured after 2 hrs of stimulation; assay type: functional; details: Canis lupus familiaris; procedure, shortened: as §2
[12] = system: Canis familiaris; assay: Inhibition of 2-deoxy-D-glucose-induced gastric secretion in beagle dog assessed as volume at 8 mg/kg administered directly into stomach via gastric cannula measured after 2 hrs of stimulation; assay type: functional; details: Canis lupus familiaris
Procedure, shortened: (§3)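 Female beagles (5-9 kg), nonanesthetized, with chronic gastric fistula. Test agent was given in 50 mL 1% methylcellulose through the gastric cannula, with vehicle controls, 1 h before 2-deoxy-D-glucose 200 mg/kg sc in saline. The 2 h collection was measured for volume and for acid by titration to pH 7 with 0.01 N NaOH; total acid was calculated as volume × concentration.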

[13] = system: Canis familiaris; assay: Inhibition of 2-deoxy-D-glucose-induced gastric secretion in beagle dog assessed as titratable acid at 8 mg/kg administered directly into stomach via gastric cannula measured after 2 hrs of stimulation; assay type: functional; details: Canis lupus familiaris; procedure, shortened: as §3
[14] = system: Canis familiaris; assay: Inhibition of 2-deoxy-D-glucose-induced gastric secretion in beagle dog assessed as total acid output at 8 mg/kg administered directly into stomach via gastric cannula measured after 2 hrs of stimulation; assay type: functional; details: Canis lupus familiaris; procedure, shortened: as §3
[15] = system: Canis familiaris; assay: Inhibition of 2-deoxy-D-glucose-induced gastric secretion in beagle dog assessed as volume at 16 mg/kg administered directly into stomach via gastric cannula measured after 2 hrs of stimulation; assay type: functional; details: Canis lupus familiaris; procedure, shortened: as §3
[16] = system: Canis familiaris; assay: Inhibition of 2-deoxy-D-glucose-induced gastric secretion in beagle dog assessed as titratable acid at 16 mg/kg administered directly into stomach via gastric cannula measured after 2 hrs of stimulation; assay type: functional; details: Canis lupus familiaris; procedure, shortened: as §3
[17] = system: Canis familiaris; assay: Inhibition of 2-deoxy-D-glucose-induced gastric secretion in beagle dog assessed as total acid output at 16 mg/kg administered directly into stomach via gastric cannula measured after 2 hrs of stimulation; assay type: functional; details: Canis lupus familiaris; procedure, shortened: as §3
[18] = system: Canis familiaris; assay: Toxicity in beagle dog assessed as emesis administered directly into stomach via gastric cannula; assay type: organism-based, Canis lupus familiaris; details: in vivo, other
[19] = system: Canis familiaris; assay: Toxicity in beagle dog assessed as tachycardia administered directly into stomach via gastric cannula; assay type: organism-based, Canis lupus familiaris; details: in vivo, other
[20] = system: Canis familiaris; assay: Toxicity in beagle dog assessed as gastric bleeding administered directly into stomach via gastric cannula; assay type: organism-based, Canis lupus familiaris; details: in vivo, other
[21] = system: Canis familiaris; assay: Inhibition of gastrin tetrapeptide-induced gastric secretion in beagle dog at 4 mg/kg administered directly into stomach via gastric cannula measured after 2 hrs of stimulation; assay type: functional; details: Canis lupus familiaris; procedure, shortened: as §1
[22] = system: Canis familiaris; assay: Inhibition of gastrin tetrapeptide-induced gastric secretion in beagle dog at 2 mg/kg administered directly into stomach via gastric cannula measured after 2 hrs of stimulation; assay type: functional; details: Canis lupus familiaris; procedure, shortened: as §1
[23] = system: Canis familiaris; assay: Inhibition of gastrin tetrapeptide-induced gastric secretion in beagle dog at 32 mg/kg administered directly into stomach via gastric cannula measured after 2 hrs of stimulation; assay type: functional; details: Canis lupus familiaris; procedure, shortened: as §1
[24] = Dissociation constant, apparent pKa of the compound in 20% EtOH/H2O; assay type: physicochemical; details: read-out: Apparent_pKa
Procedure, shortened: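 Potentiometric titration in 20% EtOH–H2O with a glass-calomel electrode. Sample was titrated directly with 0.5 N NaOH, or dissolved with excess NaOH and back-titrated with 0.5 N HCl. pKa was read as the pH at the half-neutralization point of the curve.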

[25] = system: Canis familiaris; assay: Inhibition of gastrin tetrapeptide-induced gastric secretion in beagle dog assessed as volume at 32 mg/kg administered directly into stomach via gastric cannula measured after 2 hrs of stimulation; assay type: functional; details: Canis lupus familiaris; procedure, shortened: as §1
[26] = system: Canis familiaris; assay: Inhibition of gastrin tetrapeptide-induced gastric secretion in beagle dog assessed as titratable acid at 32 mg/kg administered directly into stomach via gastric cannula measured after 2 hrs of stimulation; assay type: functional; details: Canis lupus familiaris; procedure, shortened: as §1
[27] = system: Canis familiaris; assay: Inhibition of gastrin tetrapeptide-induced gastric secretion in beagle dog assessed as total acid output at 32 mg/kg administered directly into stomach via gastric cannula measured after 2 hrs of stimulation; assay type: functional; details: Canis lupus familiaris; procedure, shortened: as §1

SMILES: Cl.N=C(CS)NCC12CC3CC(CC(C3)C1)C2
- inhibition in vivo at 8 mg/kg [1]: 47%
- inhibition in vivo at 16 mg/kg [2]: 74%
- inhibition in vivo at 8 mg/kg [3]: 7%
- inhibition in vivo at 8 mg/kg [4]: 0%
- inhibition in vivo at 8 mg/kg [5]: 8%
- inhibition in vivo at 16 mg/kg [6]: 74%
- inhibition in vivo at 16 mg/kg [7]: 91%
- inhibition in vivo at 16 mg/kg [8]: 83%
- inhibition in vivo at 32 mg/kg [9]: 36%
- inhibition in vivo at 32 mg/kg [10]: 40%
- inhibition in vivo at 32 mg/kg [11]: 55%
- inhibition in vivo at 8 mg/kg [12]: 31%
- inhibition in vivo at 8 mg/kg [13]: 18%
- inhibition in vivo at 8 mg/kg [14]: 42%
- inhibition in vivo at 16 mg/kg [15]: 79%
- inhibition in vivo at 16 mg/kg [16]: 85%
- inhibition in vivo at 16 mg/kg [17]: 97%
- Activity [18]: Toxic
- Activity [19]: Toxic
- Activity [20]: Toxic

SMILES: CCNC(=N)CS.Cl
- inhibition in vivo at 4 mg/kg [21]: 90%
- inhibition in vivo at 2 mg/kg [22]: 27%
- Activity [18]: Toxic
- Activity [19]: Toxic
- Activity [20]: Toxic

SMILES: Cl.N=C(CS)Nc1cccc(Cl)c1
- inhibition in vivo at 16 mg/kg [2]: 16%
- inhibition in vivo at 32 mg/kg [23]: 61%
- Activity [18]: Toxic
- Activity [19]: Toxic
- Activity [20]: Toxic

SMILES: Cl.SCC1=NCCN1
- inhibition in vivo at 2 mg/kg [22]: 100%
- Activity [18]: Toxic
- Activity [19]: Toxic
- Activity [20]: Toxic

SMILES: Cl.N=C(CCS)NCc1ccccc1
- inhibition in vivo at 16 mg/kg [2]: 18%
- inhibition in vivo at 32 mg/kg [23]: 42%
- Activity [18]: Toxic
- Activity [19]: Toxic
- Activity [20]: Toxic

- pKa [24]: 11
SMILES: N=C(CSCc1ccccc1)NC[C@@H]1C[C@H]2CC[C@H]1C2 (relative stereo; 51)
- inhibition in vivo at 16 mg/kg [2]: 19%
- Activity [18]: Toxic
- Activity [19]: Toxic
- Activity [20]: Toxic

SMILES: CNC(=S)NCCSCc1[nH]cnc1C [METIAMIDE]
- inhibition in vivo at 16 mg/kg [6]: 65%
- inhibition in vivo at 16 mg/kg [7]: 91%
- inhibition in vivo at 16 mg/kg [8]: 64%
- inhibition in vivo at 32 mg/kg [25]: 83%
- inhibition in vivo at 32 mg/kg [26]: 70%
- inhibition in vivo at 32 mg/kg [27]: 90%
